Experiment [1] is described as follows: inhibitors of TNFa-induced NFkB p65 translocation, primary screen, imaging, HUVEC, MLSMR starter and 10KST1 sets (AID 438;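 active = inhibition above 20% together with a positive visual image hit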;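 also: compound added about 3h40 before a 20 min TNFalpha stimulation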;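 as to inhibition: signal is the nuclear over cytoplasmic p65 intensity ratio per well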). Particulars: HUVEC TNFa-induced p65 nuclear translocation; cell count: measured here: nuclei count (cytotoxicity indicator), at 2.08 µM; inhibition: at 2 µM, stronger effect = higher value, 0% TNFa-plus-vehicle, 100% no-TNFa wells.
Experiment [2] is described as follows: reduction of polyQ htt aggregates in cells – imaging, exon1htt(103Q)mCFP cells, high-content imaging, primary screen (AID 483;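 active = visual image review flags a hit and inhibition of aggregation exceeds 20%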;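 also: compound exposure lasted 3 days before fixation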;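 as to nuclei count: percent of the per-plate median nuclei count of sample wells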). Particulars: exon1htt(103Q)mCFP cell line, aggregate imaging, at 2 µM; inhibition of aggregation: stronger effect = higher value; nuclei count: measured here: cell count, toxicity.
The nature of experiment [3]: endothelial E-selectin expression blockers – imaging, HUVEC, immunofluorescence, MLSMR starter and 10KST1 sets, primary screen (AID 487).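 As to inhibition: signal is fraction of cell area covered by stained E-selectin grains.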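 As to nuclei count: 100% = median nuclei count of all wells on the same plate.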 Particulars: HUVEC TNFalpha-induced E-selectin immunofluorescence imaging, at 2 µM; inhibition: stronger effect = higher value; nuclei count: measured here: cell number, toxicity.
For experiment [4], the target named is Voltage-gated potassium channel subunit beta-2 (Rattus norvegicus) (UniProt P62483). The experiment is described as follows: inhibitors of rat Kvbeta2 reductase activity – biochemical, NADPH fluorescence, primary screen (AID 622;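 active = fluorescence slope higher than the sample average by over 3 SD, cut at about -0.22 in these data, passing the limit was not always enough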;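 also: slope of raw intensity against log time taken from 70 to 1610 s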). To be noted: recombinant KvBeta, 4-cyanobenzaldehyde reduction, at 10 µM, stronger effect = higher value.
Experiment [5] shares this target. Put plainly: enhancers of rat Kvbeta2 NADPH turnover – biochemical, NADPH fluorescence, primary screen (AID 623;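 active = NADPH fluorescence slope more negative than the mean of all samples by about 3 SD, 99.7% confidence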;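 also: fluorescence intensity change per second fitted from 20 to 320 s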). Particulars: Recombinant KvBeta, NADPH fluorescence decrease slope, 10 min; at 10 µM; stronger effect = lower value.
Experiment [6] has as its target Muscarinic acetylcholine receptor M4 (Homo sapiens) (UniProt P08173). Put plainly: M4-linked GIRK flux change, two-sided – cell-based, HEK293 M4/GIRK, thallium flux, BTC-AM, M4 allosteric agonist project, primary screen (AID 625;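 active = fluorescence slope after compound addition differing from the mean of all tested samples at 99.7% confidence, mostly higher but some lower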;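 also: thallium influx through GIRK channels coupled to M4 in HEK293 cells with BTC-AM dye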). Particulars: at 10 µM, actives lie on both sides. The method in brief:
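assay system = HEK293 cells with M4 receptor and GIRK channels | medium = pH 7.3 thallium assay buffer | doses = 10 µM final, single point | timing = cells overnight at 37 °C, BTC-AM loading 1 h, reads 2 min total | signal = BTC-AM fluorescence, 1 Hz kinetic reads | read-out = post-addition slope, 15–24 s, of baseline-normalized fluorescence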

Experiment [7] can be described thus: blockers of RIG-like receptor reporter activation – cell-based, Sendai virus stimulus, luciferase, 10K MLSCN set, TLR/RLR signaling modifier project, primary screen (AID 602276;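 active = inhibition at or above 50% at 10 µM; inactive = inhibition below 50%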;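 also: firefly luciferase from ISG56 promoter only with Renilla not read in this screen; 0% = Sendai virus plus DMSO and 100% = medium plus DMSO without virus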). To be noted: HEK293 RL24 IRF3 luciferase reporter, at 10 µM, stronger effect = higher value.
A short description of experiment [8]: TLR3 IRF3 reporter activation blockers – cell-based, poly I:C stimulus, luciferase, 10K MLSCN set, primary screen (AID 602277;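 active = inhibition of the reporter signal at or above 50%; inactive = inhibition below 50%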). To be noted: HEK293-TLR3 RL24 IRF3 luciferase reporter, at 10 µM, stronger effect = higher value.

Activity calls are given as the source filed them.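 The calls were made as follows, unless noted: active = visually confirmed hit in the image check and inhibition above 20%; inconclusive = visually confirmed hit but inhibition not above 20%; inactive = no visual hit in the image check.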

Sequence of Muscarinic acetylcholine receptor M4 (Homo sapiens) (P08173 whole entry, looked up): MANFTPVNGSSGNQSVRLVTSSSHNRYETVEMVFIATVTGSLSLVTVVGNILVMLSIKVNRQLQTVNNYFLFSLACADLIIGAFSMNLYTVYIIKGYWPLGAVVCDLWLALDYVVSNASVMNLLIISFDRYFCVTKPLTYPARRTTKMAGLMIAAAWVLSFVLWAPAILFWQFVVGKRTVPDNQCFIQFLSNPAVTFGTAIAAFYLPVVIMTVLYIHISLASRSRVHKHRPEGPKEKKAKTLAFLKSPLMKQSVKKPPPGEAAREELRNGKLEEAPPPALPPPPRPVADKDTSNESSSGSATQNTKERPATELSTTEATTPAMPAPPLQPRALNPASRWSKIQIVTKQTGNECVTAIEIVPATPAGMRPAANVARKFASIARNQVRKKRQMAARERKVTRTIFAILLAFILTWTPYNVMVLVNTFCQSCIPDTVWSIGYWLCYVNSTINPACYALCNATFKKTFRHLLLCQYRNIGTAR
Sequence of Voltage-gated potassium channel subunit beta-2 (Rattus norvegicus) (P62483 whole entry, looked up): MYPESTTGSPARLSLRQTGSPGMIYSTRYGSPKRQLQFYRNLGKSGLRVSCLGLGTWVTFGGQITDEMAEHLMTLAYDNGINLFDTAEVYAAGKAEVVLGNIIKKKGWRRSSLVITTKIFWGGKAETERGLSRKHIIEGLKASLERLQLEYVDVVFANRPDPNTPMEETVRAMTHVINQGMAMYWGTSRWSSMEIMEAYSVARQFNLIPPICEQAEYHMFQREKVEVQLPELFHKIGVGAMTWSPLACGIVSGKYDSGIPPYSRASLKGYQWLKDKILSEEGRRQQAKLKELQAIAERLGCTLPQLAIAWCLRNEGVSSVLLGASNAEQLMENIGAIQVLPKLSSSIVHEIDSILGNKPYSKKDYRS

By inhibition is commonly meant the relative decrease from the control value, in per cent. In the case of `Cc1nc(SCC(=O)N2CCC(C(N)=O)CC2)n[nH]1`, in experiment [1], the cell count worked out at 516. Further, the inhibition is -17.1% (inactive) in experiment [1], -33.4% (inactive) in experiment [3], -0.32% (inactive) in experiment [7] and -1.6% (inactive) in experiment [8]. The inhibition of aggregation in experiment [2] is -2.4% (inactive). Also, the figures for the nuclei count in experiment [2] and in experiment [3] were 98.4% and 119%, respectively. For the same compound, the fluorescence slope in experiment [4] was -0.581 (inactive); in experiment [6], 0.00602 (inactive). The NADPH fluorescence slope in experiment [5] is -5.6e-05 (inactive).

Regarding `COC(=O)c1cccc(NC(=O)NC2CCCN2S(=O)(=O)c2ccc(Cl)cc2)c1` (centres undefined), the cell count in experiment [1] was found to be 612. Besides, the inhibition is -16.1% (inactive) in experiment [1], -144% (inactive) in experiment [3], 14% (inactive) in experiment [7] and 20.5% (inactive) in experiment [8]. Moreover, in experiment [2], the inhibition of aggregation is 2.9% (inactive). The values for the nuclei count in experiment [2] and in experiment [3] were 101% and 141%, respectively. For the same compound, the values for the fluorescence slope in experiment [4] and in experiment [6] were -0.392 (inactive) and 0.00559 (inactive), respectively. For the same compound, the NADPH fluorescence slope in experiment [5] is -6.9e-05 (inactive).

On to `Cc1ccccc1CNS(=O)(=O)c1ccc2c(c1)OCCO2`, for which the cell count in experiment [1] amounted to 450. The inhibition in experiment [1] was 3.6% (inactive); in experiment [3], -11.6% (inactive); in experiment [7], 7.7% (inactive); in experiment [8] it was 11.3% (inactive). The inhibition of aggregation in experiment [2] was 2.1% (inactive). Moreover, the nuclei count worked out at 108% in experiment [2] and 96.6% in experiment [3]. Further, the results for the fluorescence slope in experiment [4] and in experiment [6] were -0.558 (inactive) and 0.00348 (inactive), respectively. Further, the NADPH fluorescence slope in experiment [5] is -1.9e-05 (inactive).

Regarding `COc1ccc(-c2noc(COc3ccc4ccccc4c3Br)n2)cc1OC`, the cell count in experiment [1] was determined as 565. The inhibition in experiment [1] is 14.8% (inactive); in experiment [3] it was 8.2% (inactive); in experiment [7] it was -38.1% (inactive); in experiment [8], -45.2% (inactive). Besides, the inhibition of aggregation in experiment [2] was -29.8% (inactive). In addition, the figures for the nuclei count in experiment [2] and in experiment [3] were 109% and 104%, respectively. Moreover, the fluorescence slope in experiment [4] was -0.564 (inactive); in experiment [6] it was 0.00985 (inactive). The NADPH fluorescence slope in experiment [5] is -3e-05 (inactive).

For `Cc1ccccc1-c1nc2ccccc2c(=O)n1C1CCS(=O)(=O)C1` (centres undefined), the cell count in experiment [1] turned out to be 368. The inhibition in experiment [1] was 3.8% (inactive); in experiment [3] it was -4.7% (inactive); in experiment [7] it was 21% (inactive); in experiment [8], 31% (inactive). Also, in experiment [2], the inhibition of aggregation is -7.2% (inactive). For the same compound, the nuclei count in experiment [2] was 110%; in experiment [3], 102%. The results for the fluorescence slope in experiment [4] and in experiment [6] were -0.614 (inactive) and 0.00582 (inactive), respectively. For the same compound, the NADPH fluorescence slope in experiment [5] is 9.6e-06 (inactive).

`Cc1ccc(-n2ncc3c(Nc4c(C)n(C)n(-c5ccccc5)c4=O)ncnc32)c(C)c1`: in experiment [1], the cell count stood at 443. The inhibition in experiment [1] was 9.3% (inactive); in experiment [3], -81.8% (inactive); in experiment [7] it was 13.9% (inactive); in experiment [8], 12.5% (inactive). The inhibition of aggregation in experiment [2] was 6.8% (inactive). Besides, the nuclei count was 96.6% in experiment [2] and 120% in experiment [3]. For the same compound, the fluorescence slope in experiment [4] is -0.538 (inactive); in experiment [6], 0.0045 (inactive). In addition, in experiment [5], the NADPH fluorescence slope is -2.2e-05 (inactive).

With `COCCn1c(N)c(C(=O)Nc2sc3c(c2C(=O)OC)CCCC3)c2nc3ccccc3nc21`, the cell count in experiment [1] stood at 670. The inhibition in experiment [1] was 14.9% (inactive); in experiment [3], 5.1% (inactive); in experiment [7], 19.4% (inactive); in experiment [8], 9.11% (inactive). In addition, in experiment [2], the inhibition of aggregation is 21.8% (inactive). The values for the nuclei count in experiment [2] and in experiment [3] were 84.1% and 100%, respectively. The fluorescence slope is -0.57 (inactive) in experiment [4] and 0.00595 (inactive) in experiment [6]. Besides, the NADPH fluorescence slope in experiment [5] is 4.8e-06 (inactive).

With `CCOCCCNCC(=O)N1CCN(S(=O)(=O)c2ccc(C)cc2)CC1`, the cell count in experiment [1] is 642. Further, the inhibition in experiment [1] is 19.3% (inactive); in experiment [3], -61.6% (inactive); in experiment [7] it was 7.31% (inactive); in experiment [8], 27.6% (inactive). Moreover, the inhibition of aggregation in experiment [2] is -0.2% (inactive). Also, the figures for the nuclei count in experiment [2] and in experiment [3] were 94.5% and 131%, respectively. Besides, the figures for the fluorescence slope in experiment [4] and in experiment [6] were -0.614 (inactive) and 0.00526 (inactive), respectively. In addition, in experiment [5], the NADPH fluorescence slope is 1.2e-05 (inactive).

`COc1cccc(OCCOCCN(C)CCO)c1`: the cell count in experiment [1] stood at 313. Besides, the inhibition in experiment [1] was 1.5% (inactive); in experiment [3] it was 41.3% (inactive); in experiment [7], -3.56% (inactive); in experiment [8], 14.6% (inactive). The inhibition of aggregation in experiment [2] is 19.1% (inactive). For the same compound, the nuclei count in experiment [2] was found to be 85.9%; in experiment [3] it was 88.1%. The fluorescence slope in experiment [4] was -0.532 (inactive); in experiment [6], 0.00575 (inactive). In experiment [5], the NADPH fluorescence slope is -2.5e-05 (inactive).

Take `c1nc(NCC2CCCO2)c2[nH]cnc2n1` (centres undefined): in experiment [1], the cell count is 349. Further, the inhibition in experiment [1] is -12.5% (inactive); in experiment [3], -27.3% (inactive); in experiment [7], 13.9% (inactive); in experiment [8], 16.7% (inactive). Moreover, the inhibition of aggregation in experiment [2] is 12.3% (inactive). Moreover, the nuclei count in experiment [2] came out at 90.8%; in experiment [3] it was 118%. Moreover, the fluorescence slope in experiment [4] was -0.483 (inactive); in experiment [6], 0.00434 (inactive). In addition, the NADPH fluorescence slope in experiment [5] was 1.9e-05 (inactive).

`Cc1ccc(Nc2nc(CSc3nnnn3C)cs2)cc1`: in experiment [1], the cell count is 549. The inhibition in experiment [1] was -15.4% (inactive); in experiment [3], 5.9% (inactive); in experiment [7] it was -54.9% (inactive); in experiment [8], 98.7% (active). In addition, the inhibition of aggregation in experiment [2] was 3.7% (inactive). Further, the figures for the nuclei count in experiment [2] and in experiment [3] were 79.2% and 109%, respectively. Also, the fluorescence slope in experiment [4] was -0.458 (inactive); in experiment [6], 0.00561 (inactive). In experiment [5], the NADPH fluorescence slope is -0.000383 (inactive).

Regarding `Cc1cccc(N(CC(N)=O)S(C)(=O)=O)c1C`, the cell count in experiment [1] amounted to 369. Moreover, the inhibition is -5.2% (inactive) in experiment [1], -129% (inactive) in experiment [3], 11% (inactive) in experiment [7] and 14.1% (inactive) in experiment [8]. Moreover, the inhibition of aggregation in experiment [2] was 6.8% (inactive). The nuclei count came to 100% in experiment [2] and 122% in experiment [3]. In addition, the fluorescence slope in experiment [4] is -0.551 (inactive); in experiment [6], 0.00412 (inactive). In experiment [5], the NADPH fluorescence slope was -0.000105 (inactive).

Consider `CC(=O)c1c(C)[nH]c(C(=O)NCc2cccs2)c1C`, for which the cell count in experiment [1] turned out to be 471. Moreover, the inhibition in experiment [1] was 2.9% (inactive); in experiment [3], -76.6% (inactive); in experiment [7] it was -3.69% (inactive); in experiment [8] it was -17.2% (inactive). Also, the inhibition of aggregation in experiment [2] is 15.8% (inactive). Moreover, the nuclei count in experiment [2] amounted to 116%; in experiment [3], 95.6%. The fluorescence slope in experiment [4] is -0.561 (inactive); in experiment [6] it was 0.00619 (inactive). Also, the NADPH fluorescence slope in experiment [5] is -4.9e-05 (inactive).

For `CCCN1C(=O)SC(CC(=O)Nc2ccc(Br)cc2)C1=O` (centres undefined), in experiment [1], the cell count was 246. The inhibition was -7.8% (inactive) in experiment [1], -47.8% (inactive) in experiment [3], -2.25% (inactive) in experiment [7] and 7.35% (inactive) in experiment [8]. Besides, the inhibition of aggregation in experiment [2] is -2.4% (inactive). Also, the results for the nuclei count in experiment [2] and in experiment [3] were 96.5% and 104%, respectively. Besides, the values for the fluorescence slope in experiment [4] and in experiment [6] were -0.444 (inactive) and 0.00512 (inactive), respectively. Also, the NADPH fluorescence slope in experiment [5] was 2.7e-05 (inactive).
